In series [1] the test system is UT-7 cells. The series can be described thus: CellTiter-Glo cell proliferation / survival assay. As to conditions: medium without EPO; matched doses 1000 ng/mL (20 nM) vs 4 U/mL, 200 ng/mL (4 nM) vs 0.8 U/mL. The class given is cell-based, human. Background: Cellular ATP, detected with luciferase, serves as a proxy for viable cell number.
A further series deals with BaF3-hEPOR cells. Nature of the series: Western blot of EPOR downstream signaling. The class given is cell-based, murine. As to conditions: 10 min treatment, monitored 4 days. The procedure, abridged:
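They were exposed 10 min, pelleted, and resuspended in EPO-free medium. Lysates were taken at 0 min, 30 min, 1 h, 4 h and 1–4 days. Western blots on 4–20% gels were probed for p-ERK1/2 and p-STAT5.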
A general note: A western blot detects proteins with antibodies after separation by electrophoresis.

The target in series [2] is EPOR extracellular domain-IgFc construct (UniProt P19235). The series can be described thus: SPR.
UniProt P19235, sequence (P19235 25-250): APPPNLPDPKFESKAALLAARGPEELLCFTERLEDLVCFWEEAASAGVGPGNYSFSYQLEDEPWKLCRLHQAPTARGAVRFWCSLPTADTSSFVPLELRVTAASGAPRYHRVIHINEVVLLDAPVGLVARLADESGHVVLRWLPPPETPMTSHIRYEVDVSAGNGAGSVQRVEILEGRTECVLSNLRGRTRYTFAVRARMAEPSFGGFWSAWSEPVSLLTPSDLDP
Series [3] is described as follows: Single-dose PK study in healthy BALB/c mice. The class given is in vivo, mouse. The conditions noted are these: SC 0.08 mg/kg single dose. The procedure, abridged: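 Female BALB/c mice received a single sc injection of test compound or peptide dimer. Blood was sampled at several times over 14 days, and serum drug level was measured by MSD immunoassay. Mean concentration–time curves gave Tmax, Cmax, t1/2, AUC0-t, AUC0-∞ and MRT.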

For series [4], the system named is UT-7 cells. As to conditions: ref [21], [23]; cited from earlier work.

Data on four compounds can be found in publication PMC11789357 (Journal of Translational Medicine, 2025).

By Kd is commonly meant the free concentration of one partner at which half of the binding sites on the other are occupied at equilibrium, for simple one-to-one binding. Lower therefore signals a tighter complex.

For “rHuEPO (ESPO 3000): recombinant human erythropoietin product ESPO 3000, Kyowa Kirin”, in the series with UT-7 cells [1], the “UT-7 cell proliferation under continuous treatment” value was “maintained cell proliferation over 7 consecutive days of treatment”. Moreover, the “Phosphorylation levels of ERK1/2 MAPK and STAT5 after withdrawal” value in the series with BaF3-hEPOR cells was “showed a decline”.
The compound Pegmolesatide (peptide) showed a Kd in series [2] of 280 pM.
For the compound `CC(=O)NCC(=O)NCC(=O)N[C@H](C(=O)N[C@@H](Cc1ccc(O)cc1)C(=O)N[C@@H](CO)C(=O)N[C@H]1CSSC[C@@H](C(=O)N[C@@H](CCCNC(=N)N)C(=O)N2CCC[C@H]2C(=O)N[C@@H](CCC(N)=O)C(=O)N[C@@H](CCCNC(=N)N)C(=O)NCC(=O)NCCC(=O)N[C@@H](CCCCNC(=O)CN(CC(=O)NCCCC[C@H](NC(=O)CCNC(=O)CNC(=O)[C@H](CCCNC(=N)N)NC(=O)[C@H](CCC(N)=O)NC(=O)[C@@H]2CCCN2C(=O)[C@H](CCCNC(=N)N)NC(=O)[C@@H]2CSSC[C@H](NC(=O)[C@H](CO)NC(=O)[C@H](Cc3ccc(O)cc3)NC(=O)[C@@H](NC(=O)CNC(=O)CNC(C)=O)[C@@H](C)O)C(=O)N[C@@H](Cc3c[nH]cn3)C(=O)N[C@@H](Cc3ccccc3)C(=O)NCC(=O)N[C@@H](C)C(=O)N[C@@H](CC(C)C)C(=O)N[C@@H]([C@@H](C)O)C(=O)N[C@@H](Cc3c[nH]c4ccccc34)C(=O)N[C@@H](C(C)C)C(=O)N2)C(N)=O)C(=O)CCN)C(N)=O)NC(=O)[C@H](C(C)C)NC(=O)[C@H](Cc2c[nH]c3ccccc23)NC(=O)[C@H]([C@@H](C)O)NC(=O)[C@H](CC(C)C)NC(=O)[C@H](C)NC(=O)CNC(=O)[C@H](Cc2ccccc2)NC(=O)[C@H](Cc2c[nH]cn2)NC1=O)[C@@H](C)O` [Peptide dimer], the “Phosphorylation levels of ERK1/2 MAPK and STAT5 after withdrawal” value with BaF3-hEPOR cells is “showed a decline”. Also, the “Serum concentration” value in series [3] is given as “mostly below detection limits”.
Turning to “rHuEPO: recombinant human erythropoietin, as cited from literature”, in the series on UT-7 cells [4], the “Rate of internalization of the rHuEPO-receptor complex” value was 3.6 per hour and the “Time to lysosomal degradation post-internalization” value was 15 to 20 min.
